Assay results from ChEMBL document CHEMBL2417380, “Synthesis, pharmacological assessment, and molecular modeling of 6-chloro-pyridonepezils: new dual AChE inhibitors as potential drugs for the treatment of Alzheimer's disease” (Eur J Med Chem, 2013).

Key:
Homo sapiens = organism: Homo sapiens; assay: Selectivity index, ratio of IC50 for human plasma BuChE to IC50 for purified human erythrocyte AChE
Summary of the method: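 Index computed as hBuChE IC50 divided by hAChE IC50. Both IC50s come from the Ellman assay in 100 mM phosphate buffer, pH 8.0, at 30 °C, read at 412 nm with DTNB 0.2 mM. AChE was purified from human erythrocytes with acetylthiocholine substrate; BuChE came from human serum with butyrylthiocholine substrate, each substrate at 0.4 mM.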

Cholinesterase [1] = biological target: T1, Cholinesterase (Homo sapiens, UniProt P06276); assay: Inhibition of human plasma BuChE using butyrylthiocholine as substrate by Ellman's method
T1 sequence (P06276 whole entry): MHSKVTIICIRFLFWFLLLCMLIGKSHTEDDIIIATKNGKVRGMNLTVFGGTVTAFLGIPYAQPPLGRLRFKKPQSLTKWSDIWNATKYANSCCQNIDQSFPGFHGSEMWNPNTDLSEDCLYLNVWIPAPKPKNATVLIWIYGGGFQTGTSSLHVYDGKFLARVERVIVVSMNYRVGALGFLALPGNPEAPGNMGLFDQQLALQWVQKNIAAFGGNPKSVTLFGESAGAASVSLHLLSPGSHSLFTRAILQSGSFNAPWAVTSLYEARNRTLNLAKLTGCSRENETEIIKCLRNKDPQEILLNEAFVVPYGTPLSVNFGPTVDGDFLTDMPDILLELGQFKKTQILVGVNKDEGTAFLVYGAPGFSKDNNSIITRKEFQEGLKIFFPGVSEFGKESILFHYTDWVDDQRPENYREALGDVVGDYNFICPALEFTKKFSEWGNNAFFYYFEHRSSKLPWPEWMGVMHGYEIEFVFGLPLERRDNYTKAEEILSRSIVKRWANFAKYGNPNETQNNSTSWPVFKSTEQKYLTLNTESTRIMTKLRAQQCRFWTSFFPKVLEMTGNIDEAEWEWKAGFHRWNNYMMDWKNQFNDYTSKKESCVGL
Summary of the method: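 Ellman spectrophotometric assay with BuChE from human serum in 100 mM phosphate buffer, pH 8.0, at 30 °C. Butyrylthiocholine (0.4 mM) was the substrate and DTNB 0.2 mM. Absorbance change at 412 nm gave IC50 as the concentration giving 50% inhibition. Values are mean ± s.e.m. of at least three experiments run in quadruplicate.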

[2] = Permeability of the compound at 1 mg/ml after 4 hrs by PAMPA; format: ADME; details: read-out: permeability
Summary of the method: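 PAMPA-BBB: donor filter impregnated with porcine brain lipid in dodecane (20 mg/mL). Compound dissolved in PBS (pH 7.4)/ethanol (7:3) and filtered before loading into the donor wells. The acceptor wells held PBS/ethanol (7:3). Incubated undisturbed 4 h at 25 °C. Acceptor concentration measured by UV at five wavelengths, in four wells, over at least three independent runs; mean (SD).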

Acetylcholinesterase = Acetylcholinesterase (Homo sapiens, UniProt P22303); assay: Inhibition of purified human erythrocyte AChE using […] as substrate by Ellman's method
Sequence of Acetylcholinesterase (P22303 whole entry): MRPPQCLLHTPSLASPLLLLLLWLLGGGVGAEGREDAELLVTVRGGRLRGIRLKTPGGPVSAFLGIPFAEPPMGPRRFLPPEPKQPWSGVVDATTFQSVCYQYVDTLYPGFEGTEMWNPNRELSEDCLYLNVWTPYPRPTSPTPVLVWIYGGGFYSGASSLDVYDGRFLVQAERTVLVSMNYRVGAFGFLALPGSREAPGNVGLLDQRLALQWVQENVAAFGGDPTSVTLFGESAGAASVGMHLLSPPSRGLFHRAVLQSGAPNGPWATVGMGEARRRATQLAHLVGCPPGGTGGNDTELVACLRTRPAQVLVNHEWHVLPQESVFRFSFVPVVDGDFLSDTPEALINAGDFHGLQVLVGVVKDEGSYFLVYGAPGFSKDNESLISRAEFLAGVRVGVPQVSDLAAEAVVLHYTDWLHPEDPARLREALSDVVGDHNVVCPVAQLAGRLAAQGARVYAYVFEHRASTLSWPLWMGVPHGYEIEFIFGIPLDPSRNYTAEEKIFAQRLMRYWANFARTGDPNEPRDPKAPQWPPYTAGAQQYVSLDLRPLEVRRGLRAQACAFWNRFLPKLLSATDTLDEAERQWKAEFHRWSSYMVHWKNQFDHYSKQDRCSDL

Cholinesterase [3] = biological target: T1, Cholinesterase; assay: Ratio of donepezil IC50 to compound IC50 for human plasma BuChE

| SMILES | Ratio IC50 (Homo sapiens) | IC50 (Cholinesterase [1]) [µM] | Papp at 4 h, 1 mg/ml [2] [×10⁻⁶ cm/s] | IC50 (Acetylcholinesterase) [µM] | Ratio IC50 (Cholinesterase [3]) |
| --- | --- | --- | --- | --- | --- |
| N#Cc1cc(C#N)c(NCCCC2CCN(Cc3ccccc3)CC2)nc1Cl | 155 | 8.39 | 5.98 | 0.054 |  |
| N#Cc1c(Cl)nc(NCCC2CCN(Cc3ccccc3)CC2)c(C#N)c1-c1ccccc1 |  | > 10 |  | 4.4 |  |
| N#Cc1c(Cl)nc(NC2CCN(Cc3ccccc3)CC2)c(C#N)c1-c1ccccc1 |  | > 10 |  | 9.43 |  |
| N#Cc1cc(C#N)c(NCCC2CCN(Cc3ccccc3)CC2)nc1Cl | 1.52 | 0.47 | 8.52 | 0.31 | 5 |
| N#Cc1cc(C#N)c(NC2CCN(Cc3ccccc3)CC2)nc1Cl |  | > 10 | 7.39 | 5.35 |  |
| N#Cc1cc(C#N)c(NCCCCC2CCN(Cc3ccccc3)CC2)nc1Cl | 625 | 8.13 | 6.99 | 0.013 |  |
| N#Cc1c(NCCC2CCN(Cc3ccccc3)CC2)nc(NCCC2CCN(Cc3ccccc3)CC2)c(C#N)c1-c1ccccc1 |  | > 10 |  | 9.77 |  |
| N#Cc1c(Cl)nc(NCCCC2CCN(Cc3ccccc3)CC2)c(C#N)c1-c1ccccc1 | 2.43 | 9.41 | 10.1 | 3.86 |  |
| N#Cc1cc(C#N)c(NC2CCN(Cc3ccccc3)CC2)nc1NC1CCN(Cc2ccccc2)CC1 |  | > 10 | 5 | 7.3 |  |
| N#Cc1c(Cl)nc(NCCCCC2CCN(Cc3ccccc3)CC2)c(C#N)c1-c1ccccc1 | 181 | 5.62 | 10.3 | 0.031 |  |
